# High-throughput results (PubChem BioAssay)
# Avidin fluor – avidin bead compound fluorescence profile; AID 1775; actives 0.38% (n = 220,000); fluorescence (KMESF) at 10 µM; Avidin beads, compound fluorescence 488/530 nm, flow cytometry; active compounds read high; in the data active = fluorescence above about 47
# ABCB1 block – human ABCB1 inhibition, ABCG2 as counter-screen | actives 0.067% (n = 190,000) | AID 1326 | inhibition, % at 6.6 µM | P08183 | CCRF-Adr cells, JC-1 efflux, flow cytometry; in the data active = inhibition above about 40%;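 also: 0% = vehicle and 100% = reference inhibitor; higher value means more JC-1 retained so stronger ABCB1 efflux block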
# ABCG2 block – inhibitors of human ABCG2 transporter, ABCB1 counter-screen; Q9UNQ0; IgMXP3 cells, JC-1 efflux, flow cytometry; inhibition, % at 6.6 µM; actives 0.1% (n = 190,000);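 active = inhibition above 80%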;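 also: 0% = DMSO and 100% = nicardipine control wells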
#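 Assay system – ABCG2 IgMXP3 and barcoded ABCB1 CCRF-Adr cell mix · Input – 3 million cells/mL in well · Reagent – JC-1 fluorescent substrate · Compound – single test compound dose, 6.6 µM final · Timing – 10 min exposure at 25 °C with rotation, no wash · Detection – flow cytometry of retained JC-1 fluorescence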
# PKD1 kinase inh – PKD1 (human) kinase inhibition; Q15139; PKD1 kinase fluorescence polarization assay; actives 0.056% (n = 200,000); inhibition, % (concentration not given with the values)
# Lmaj promast – Leishmania major promastigote growth inhibition. Leishmania major promastigotes, resazurin fluorescence viability. inhibition, % at 10 µM. actives 9% (n = 200,000). AID 1063;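 also: promastigotes grown with compound for 44 hours at 28 °C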
# GSH bead fluor – GSH bead compound fluorescence profile | actives 0.25% (n = 190,000) | fluorescence (KMESF) at 10 µM | GSH beads flow cytometry, compound fluorescence 488/530 nm; active compounds read high; in the data active = fluorescence above about 89;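 also: glutathione beads carrying GST-tagged Bcl family fusion proteins plus one bare bead set; values are compound well signal with DMSO vehicle wells as background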
# Numbers without * were called inactive; / = no result shown; ! = not active in a repeat. This is one part of a sample in which hits are shown more often than they occur. Rule as the data show it, unless noted: active = inhibition above about 50%; inactive = the rest.
SMILES,Avidin fluor,ABCB1 block,ABCG2 block,PKD1 kinase inh,Lmaj promast,GSH bead fluor
COc1cc(-c2nnc(-c3cc(OC)c(OC)c(OC)c3)o2)cc(OC)c1OC,5,0.4,7.2,-0.4,1.1,102*
CCOc1ccccc1Nc1nc2ccccc2n1C(C)C,11,0.9,20.7,-5.3,82.7*,20
Cc1ccc(C)c(OCC(O)CN2CCCCC2C)c1 (configuration not stated),15,0.7,1.2,-3.2,91.3*,16
CCC(=O)N(Cc1ccc(S(N)(=O)=O)cc1)C1CC(=O)N(c2ccccc2)C1=O (configuration not stated),10,0.1,0.2,-1.8,-7.0,30
CCOc1cc(/C=N\NC(=O)Cn2nnc3ccccc32)ccc1O,8,-0.6,15.4,0.3,13.3,10
Cc1c(NC(=O)CSc2nccn2C)c(=O)n(-c2ccccc2)n1C,5,0.4,1.4,-9.2,-1.4,15
CCOC(=O)C1CCN(C(=O)COc2ccc(S(=O)(=O)N3CCCC3)cc2C)CC1,10,0.7,8.4,-2.8,-2.1,18
COc1ccc(-c2[nH]ncc2CNCc2cc(C)n(C)n2)c(F)c1,12,-0.4,-0.9,0.0,-1.2,15
CC1CC1C(=O)Nc1nc(-c2cccs2)c(-c2cccs2)s1 (configuration not stated),9,-0.9,-1.8,-9.9,61.5*,10
COc1cc(CNCCc2ccccc2)cc(Cl)c1OCc1ccccc1,11,7.4,35.8,-10.7,91.1*,11
COCCn1c(SCCN2CCCCC2)nc2ccccc2c1=O,11,1.1,9.6,-10.0,100.2*,31
CCCc1nc2oc3ccccc3c(=O)c2c(=O)n1-c1ccc(C)cc1,7,/,/,/,/,/
CCOC(=O)N1CCC(N2CCN(S(=O)(=O)c3ccc(NC(C)=O)cc3)CC2)CC1,9,0.4,1.1,-11.7,-6.4,11
Cc1ccc(C2=NCN(c3ccc(C(=O)O)cc3)C(=S)N2)cc1,21,0.2,1.6,-1.4,-4.8,11
COc1cccc(OCC(O)CN2CCC(CN3C(=O)c4cccc5cccc(c45)C3=O)CC2)c1 (configuration not stated),6,12.6,-4.4,1.8,87.4*,15
CCSc1nc2ccccc2n1CC(N)=O,24,0.1,-4.6,-9.8,-8.5,23
O=C(Oc1cccnc1)c1cccc(Cl)c1,6,0.4,1.3,-1.6,-3.2,267*
O=C(O)CC/C(=N/NC(=O)c1cn(-c2ccccc2)nc1-c1ccccc1)C(=O)O,7,0.1,0.0,-1.8,-3.4,10
COc1cccc(Cn2c(C3CC3)nc3ccc(NC(=O)c4ccco4)cc3c2=O)c1,603*,1.2,2.1,-9.2,5.2,9
Cc1cccc(NC(=S)N(C)C)c1C,4,/,/,/,/,/
O=C(NCc1ccco1)C1CC(=O)N(c2ccc(O)cc2)C1 (configuration not stated),15,0.7,1.2,-6.7,-4.7,17
Cc1cc(C)c(S(=O)(=O)NNC(=O)C2CCN(Cc3ccccc3)CC2)c(C)c1,37,0.1,0.1,-4.8,91.1*,13
CCOC(=O)c1c(NC(=O)CCl)sc(CN(C)C)c1-c1ccccc1,11,0.0,0.1,-3.0,90.7*,22
CCOC(=O)C1C(=O)C=C(Nc2ccccc2F)CC1c1ccccc1 (configuration not stated),11,0.6,7.8,8.8,0.2,12
CCOC(=O)c1cc(-c2ccccc2)n(CC(=O)Nc2ccc(OCC)cc2)c1C,12,0.7,6.2,-16.2,-8.2,13
SMILES,Avidin fluor,ABCB1 block,ABCG2 block,PKD1 kinase inh,Lmaj promast,GSH bead fluor
O=c1cc(/N=C/c2coc3c(ccc4ccccc43)c2=O)[nH]c(=S)[nH]1,15,-1.7,-10.6,-5.6,51.4*,11
CCCCc1ccc(NC(=O)c2cnccn2)cc1,12,-1.4,10.5,0.4,-8.4,13
CCn1c(SCC(=O)NCc2ccco2)nnc1-c1c[nH]c2ccccc12,36,0.4,3.7,8.6,1.6,46
COc1ccc2c(C=Nc3c(C)n(C)n(-c4ccccc4)c3=O)c(O)n(Cc3ccco3)c(=O)c2c1,8,1.2,1.8,-9.9,75.6*!,8
CCCCn1c(=O)[nH]c(=O)c2c1nc(-c1cc3c(cc1Br)OCO3)n2C,27,0.1,1.2,1.7,2.1,9
Cc1c(Cl)cccc1-n1c(SCC(=O)NCc2ccccc2Cl)nnc1-c1ccncc1,39,0.9,2.6,-6.2,99.6*,12
Cc1sc2nc(-c3ccccn3)[nH]c(=O)c2c1-c1ccccc1,8,0.2,5.0,-4.9,99.4*,23
O=C(c1ccco1)N1CCN(CCOCCOc2cccc3ccccc23)CC1,14,0.8,2.3,-5.5,89.8*,8
CCOC(=O)c1c(NC(=O)COc2cccc3c2CCN(C)C3=O)sc2c1CCC2,14,1.4,-3.7,-2.9,79.8*,10
c1ccc(N(c2ccccc2)c2nc(N3CCCC3)nc(-n3ccnc3)n2)cc1,9,1.2,8.6,-10.4,98.0*,45
CCN(CC)c1ccc(NC(=O)CN2CCN(c3ccc(F)cc3)CC2)cc1,9,-0.4,-1.4,2.4,71.7*,12
Cc1ccc(S(=O)(=O)NC(C)C(=O)Nc2ccc(C(N)=O)cc2)cc1 (configuration not stated),8,0.9,15.8,5.3,-4.5,15
O=C(CSc1nnc(CNc2ccc(F)cc2)o1)N1c2ccccc2Sc2ccccc21,35,1.6,2.9,2.3,64.8*,16
COCCN(C(=S)Nc1cc(C)cc(C)c1)C(C)c1cccnc1 (configuration not stated),16,-0.7,-5.1,-2.5,95.3*,22
CC1CN(C2CCN(S(=O)(=O)c3ccc4ccccc4c3)CC2)CC(C)O1 (configuration not stated),9,0.3,2.1,-2.5,93.8*,8
c1ccc(Cc2noc(CN3CCN(CCOc4ccccc4)CC3)n2)cc1,3,1.2,1.7,0.8,75.1*,10
O=C1c2ccccc2C(=O)c2c(NCCCN(CCO)CCO)cccc21,8,0.9,9.3,7.3,99.8*,8
COC(=O)c1c(NC(=O)C2CC(=O)NN2Cc2ccccc2)sc(C)c1C (configuration not stated),26,0.3,0.6,-3.1,100.1*,20
COc1ccc(Cl)cc1-c1nc(-c2ccc(NC(=O)c3ccncc3)cc2)no1,/,/,/,-7.2,15.9,/
CN1/C(=C\C(=O)CSc2nnc(NCc3ccccc3)s2)C(C)(C)c2ccccc21,2,-0.6,0.0,10.5,7.4,8
Oc1cc(Cc2ccccc2)cnc1CN1CCCCC1,8,0.3,0.5,-6.7,1.7,17
CC1(C)CC(=O)C2=C(C1)Nc1cc3c(cc1C2c1ccc(F)cc1)OCO3 (configuration not stated),35,1.3,4.6,-8.9,100.1*,18
COc1cc(CNCCNC(=O)c2nonc2N)ccc1OCc1ccc(Cl)cc1,11,0.8,1.7,-4.4,97.6*,24
